Results reported in paper PMC5424638 (Biomolecules & Therapeutics, 2016).

Experiments:
CVB3 (Nancy strain) = test: Anti-viral activity assay in CVB3-infected cardiomyocytes; type: cell-based, coxsackievirus B3; conditions: for IC50: Enterovirus B, CVB3, Cardiomyocyte, 72 h; for TI (TC50/IC50): cardiomyocytes
Procedure, shortened: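 Neonatal rat cardiomyocytes grown to confluence (about 1x10^4 cells/well) were infected with CVB3 (Nancy strain, 100 TCID50) for 2 h in six replicates. Cells were washed three times with PBS, then exposed to serial dilutions of test compound for 72 h. XTT plus phenazine methosulfate was added for 2 h, and OD was read at 450 nm (reference 690 nm). Inhibition was (ODtv−ODcv)/(ODcd−ODcv)x100, giving IC50 and TI (TC50/IC50).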

CVB3 = test: Virus titration from heart homogenate of CVB3-infected mice; type: in vivo, BALB/c mice; conditions: day 7, n=10
[1] = Pharmacokinetics in rats after single oral administration; type: in vivo, rat; conditions: single oral dose 20 mg/kg, preliminary, unpublished data
CVB3-induced myocarditis = test: CVB3-induced viral myocarditis mouse model, cardiac pathological score; type: in vivo, BALB/c mice; conditions: for Pathological score (grade): day 7, n=10; for Myocardial damage compared with the infected control (model) group: 20, 40 and 60 mg/kg, day 7
Procedure, shortened: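 Four-week-old male BALB/c mice (n=10/group, pathogen-free) received CVB3 i.p. at 100xTCID50 in 0.1 ml RPMI 1640. From day 2, interferon alpha was given i.p. once daily, and test compound at 20, 40 or 60 mg/kg was given by oral gavage in 0.5% CMC-saline. On day 7, ventricles were formalin-fixed, paraffin-embedded, cut at 4 µm and H&E stained. Inflamed fraction of the section (eyepiece grid, x200) was graded 0–4 (<25%, 25–50%, 50–75%, >75%).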

Cytotoxicity assay = type: cell-based, rat; conditions: Sprague-Dawley, rat, primary neonatal rat cardiomyocytes
Procedure, shortened: (§1)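 Ventricles from 1–3-day-old Sprague-Dawley rats were digested with 0.05% collagenase II/0.05% trypsin at 37°C, pre-plated 1.5 h to remove nonmyocytes, and cultured 3 days in DMEM/10% FBS. Cells were exposed to test compound at 0.01–1000 µM for 72 h (final DMSO ≤0.05%). MTT was added for 4 h at 37°C and absorbance read at 570 nm. TC50 (50% viability loss vs untreated) came from at least three dose-response curves.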

[2] = system: neonatal rat cardiomyocytes; test: Cytotoxicity assay; type: cell-based; conditions: for 50% toxic concentration (CC50) fold higher than in the cinnamaldehyde group: cardiomyocytes
Procedure, shortened: as §1

[3] = 24 h stability in blood at room temperature; type: in vitro ADME, rat; conditions: unpublished data
[4] = ref Yuan et al., 1992; cited from earlier work
IL-1β [5] = test: IL-1β level in culture supernatant of CVB3-infected cardiomyocytes; type: cell-based, rat; conditions: 10 μM, 72 h; viral control 163.64 ± 19.75
TNF-α [6] = test: TNF-α level in culture supernatant of CVB3-infected cardiomyocytes; type: cell-based, rat; conditions: 10 μM, 72 h; viral control 80.12 ± 8.40
IL-6 [7] = test: IL-6 protein expression in CVB3-infected cardiomyocytes; type: cell-based, rat; conditions: 10 μM, 24 h
Procedure, shortened: (§2)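 CVB3-infected neonatal rat cardiomyocytes were treated with 10 µM test compound for 24 h. Whole-cell lysates (equal protein) were run on 15% SDS-PAGE and transferred to nitrocellulose. Membranes were blocked in 5% skimmed milk for 2 h at room temperature, probed with cytokine and GAPDH antibodies overnight at 4°C, then with HRP secondary for 1 h, and detected by chemiluminescence. Bands were expressed as ratio to GAPDH (n=3, mean ± SD).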

IL-1β mRNA = IL-1β mRNA expression in CVB3-infected cardiomyocytes; type: cell-based, rat; conditions: 10 μM, 12 h
Procedure, shortened: (§3)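 Neonatal rat cardiomyocytes were infected with CVB3 and then incubated with 10 µM test compound. Cytokine mRNA expression in the cells was measured by real-time PCR after 12 h. Data are given as mean ± SD.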

TNF-α [8] = test: TNF-α protein expression in CVB3-infected cardiomyocytes; type: cell-based, rat; conditions: 10 μM, 24 h
Procedure, shortened: as §2

TNF-α mRNA = TNF-α mRNA expression in CVB3-infected cardiomyocytes; type: cell-based, rat; conditions: 10 μM, 12 h
Procedure, shortened: as §3

IL-6 [9] = test: IL-6 level in culture supernatant of CVB3-infected cardiomyocytes; type: cell-based, rat; conditions: 10 μM, 72 h; viral control 337.46 ± 29.22
IL-1β [10] = test: IL-1β protein expression in CVB3-infected cardiomyocytes; type: cell-based, rat; conditions: 10 μM, 24 h
Procedure, shortened: as §2

IL-6 mRNA = IL-6 mRNA expression in CVB3-infected cardiomyocytes; type: cell-based, rat; conditions: 10 μM, 12 h
Procedure, shortened: as §3

Row | SMILES | IC50 (CVB3 (Nancy strain)) | TI (TC50/IC50) (CVB3 (Nancy strain)) | Viral titers (CVB3; 20 mg/kg/day, oral gavage) | Viral titers (CVB3; 40 mg/kg/day) | Time at which peak concentration was achieved after oral administration [1] | Pathological score (grade) (CVB3-induced myocarditis; 20 mg/kg/day, oral gavage) | Pathological score (grade) (CVB3-induced myocarditis; 40 mg/kg/day) | Pathological score (grade) (CVB3-induced myocarditis; 60 mg/kg/day, oral gavage) | Myocardial damage compared with the infected control (model) group (CVB3-induced myocarditis) | CC50 at 72 h (Cytotoxicity assay) | 50% toxic concentration (CC50) fold higher than in the cinnamaldehyde group [2] | Stability in blood [3] | CVB3-mediated IL-6 expression (Western blot) (IL-6 [7]) | IL-1β mRNA expression (IL-1β mRNA) | CVB3-mediated TNF-α expression (Western blot) (TNF-α [8]) | TNF-α mRNA expression (TNF-α mRNA) | CVB3-mediated IL-1β expression (Western blot) (IL-1β [10]) | IL-6 mRNA expression (IL-6 mRNA) | other results
1 | O=C/C=C/c1ccc(Cl)cc1 [Compound 2, (E)-3-(4-chlorophenyl) acrylaldehyde] | 2110 µM | 3.31 | 3.30 ± 0.48 Log TCID50/mg | 3.20 ± 0.63 Log TCID50/mg | about 1.2 h | 2.85 ± 0.70 grade | 2.85 ± 0.70 grade | 2.75 ± 0.60 grade | no significant difference | 6970 µM | 7114 fold | stable for 24 h | – | – | – | – | – | – | Viral titers (CVB3; 60 mg/kg/day, oral gavage): 3.10 ± 0.57 Log TCID50/mg; CC50 ([2]; neonatal rat cardiomyocytes, 0.01–1000 μM, 72 h, MTT, called TC50 in methods): no obvious cytotoxicity
2 | O=CC=Cc1ccccc1 [Cinnamaldehyde, 3-phenyl-2-propenal, reference compound] | 24.2 ± 4.77 µM | 0.04 | – | 2.80 ± 0.63 Log TCID50/mg | – | – | 2.40 ± 0.50 grade | – | – | 0.98 ± 0.12 µM | – | – | – | – | – | – | – | – | Half-life in rat blood [4]: 4 min
3 | O=C/C(Br)=C/c1ccc(Cl)cc1 [Compound 5, (Z)-2-bromo-3-(4-chlorophenyl) acrylaldehyde] | 2.12 ± 0.37 µM | 40.42 | 2.80 ± 0.42 Log TCID50/mg | – | ~2.1 h | 1.95 ± 0.40 grade | 1.75 ± 0.60 grade | 1.30 ± 0.50 grade | significantly reduced | 85.7 ± 7.63 µM | 87 fold | stable for 24 h | markedly diminished | inhibited | markedly diminished | inhibited | markedly diminished | inhibited | IL-1β level in culture supernatant (IL-1β [5]): 112.72 ± 13.60 pg/mL; TNF-α level in culture supernatant (TNF-α [6]): 43.60 ± 4.77 pg/mL; IL-6 level in culture supernatant (IL-6 [9]): 232.80 ± 19.62 pg/mL
4 | Cc1ccc(/C=C/C=O)cc1 [Compound 1, (E)-3-p-tolylacrylaldehyde] | – | – | – | – | – | – | – | – | – | 3.96 ± 0.29 µM | – | – | – | – | – | – | – | – | –
5 | COc1ccc(/C=C/C=O)cc1 [Compound 3, (E)-3-(4-methoxyphenyl)acrylaldehyde] | – | – | – | – | – | – | – | – | – | 7.88 ± 0.82 µM | – | – | – | – | – | – | – | – | –
6 | Cc1ccc(/C=C(\Br)C=O)cc1 [Compound 4, (Z)-2-bromo-3-p-tolylacrylaldehyde] | 11.4 ± 2.22 µM | 3.39 | 3.10 ± 0.74 Log TCID50/mg | 2.90 ± 0.57 Log TCID50/mg | ~3.3 h | 2.80 ± 0.70 grade | 2.10 ± 0.60 grade | 1.90 ± 0.60 grade | significantly reduced | 38.6 ± 4.89 µM | 39 fold | stable for 24 h | markedly diminished | inhibited | markedly diminished | inhibited | markedly diminished | inhibited | –
